Experiments:
[1] = test system: KDM5B and KDM5C; conditions: ref Horton et al., 2016; cited from earlier work
[2] = target: KDM6B catalytic domain (residues 1043-1682) (Homo sapiens, UniProt O15054); experiment: AlphaScreen demethylase assay, KDM6B; format: biochemical; conditions: at 50 μM, the highest inhibitor concentration tested
Method in brief: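 Purified KDM6B catalytic domain (residues 1043-1682) was assayed by AlphaScreen for demethylase activity across a test-compound concentration series, with 50 μM the highest concentration tested. IC50 was averaged from 4 independent experiments, with S.E.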

[3] = target: Flag-tagged full-length KDM5B (Homo sapiens, UniProt Q9UGL1); experiment: AlphaLISA / AlphaScreen demethylase assay, KDM5B; format: biochemical; conditions: nanomolar enzyme concentration; two independent assays
Method in brief: (§1)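 Full-length human enzymes, Flag-tagged and purified from Sf21 insect cells, assayed for demethylation by AlphaScreen.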

[4] = target: Flag-tagged full-length KDM5A (Homo sapiens, UniProt P29375); experiment: AlphaLISA / AlphaScreen demethylase assay, KDM5A; format: biochemical; conditions: nanomolar enzyme concentration; two independent assays
Method in brief: as §1

[5] = target: full-length KDM6A (Homo sapiens, UniProt O15550); experiment: AlphaScreen demethylase assay, KDM6A; format: biochemical; conditions: at 50 μM, the highest inhibitor concentration tested
Method in brief: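 Full-length KDM6A demethylase activity measured by AlphaScreen with test compound up to 50 μM, the highest concentration tested. Two independent experiments; average and S.E. reported.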

[6] = test system: KDM4A catalytic domain (residues 1-350); experiment: Demethylase inhibition, KDM4A catalytic domain; format: biochemical
[7] = target: Flag-tagged full-length KDM5C (Homo sapiens, UniProt P41229); experiment: AlphaLISA / AlphaScreen demethylase assay, KDM5C; format: biochemical; conditions: nanomolar enzyme concentration; two independent assays
Method in brief: as §1

[8] = test system: BT474 cells; experiment: Colony formation assay, BT474; format: cell-based, human; conditions: 5 μM
Method in brief: (§2)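 Cells were treated with DMSO or 5 μM test compound and colonies quantified by image intensity. Percent intensity was normalized to the average percent intensity of DMSO-treated cells, with SEM error bars. Data are from biological duplicate experiments, each run in triplicate.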

[9] = test system: MCF7 cells; experiment: Western blot of global histone methylation, MCF7; format: cell-based, human; conditions: 5 μM, 3 days
Method in brief: (§3)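 Cells were exposed to DMSO or 5 μM test compound for 3 days and histone marks detected by western blot. Fold is H3K4me3 band intensity over total H3, normalized to the DMSO control. Data are from biological duplicate experiments, each run in duplicate.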

[10] = test system: MCF7 cells; experiment: Colony formation assay, MCF7; format: cell-based, human; conditions: 5 μM
Method in brief: as §2

[11] = test system: ZR-75-1 cells; experiment: Colony formation assay, ZR-75-1; format: cell-based, human; conditions: 5 μM
Method in brief: as §2

[12] = test system: PC9 lung cancer cells; experiment: Colony formation assay, PC9; format: cell-based, human; conditions: 5 μM
[13] = test system: MCF10A immortalized, non-transformed mammary epithelial cells; experiment: Colony formation assay, MCF10A; format: cell-based, human; conditions: 5 μM
[14] = test system: MDA-MB-231 cells; experiment: Colony formation assay, MDA-MB-231; format: cell-based, human; conditions: 5 μM
Method in brief: as §2

[15] = test system: MDA-MB-231 cells; experiment: Western blot of global histone methylation, MDA-MB-231; format: cell-based, human; conditions: 5 μM, 3 days
Method in brief: as §3

[16] = test system: MCF7 cells; experiment: Real time RT-PCR of KDM5 target genes, MCF7; format: cell-based, human; conditions: 5 μM for 3 days
Method in brief: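 MCF7 cells were exposed to DMSO or 5 μM test compound for 3 days. BRCA1, STK6, BUB3, BUB1B, MT1F and MT1H mRNA levels were then quantified by real-time RT-PCR, with SEM error bars.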

Flag-tagged full-length KDM5A, sequence (P29375 whole entry): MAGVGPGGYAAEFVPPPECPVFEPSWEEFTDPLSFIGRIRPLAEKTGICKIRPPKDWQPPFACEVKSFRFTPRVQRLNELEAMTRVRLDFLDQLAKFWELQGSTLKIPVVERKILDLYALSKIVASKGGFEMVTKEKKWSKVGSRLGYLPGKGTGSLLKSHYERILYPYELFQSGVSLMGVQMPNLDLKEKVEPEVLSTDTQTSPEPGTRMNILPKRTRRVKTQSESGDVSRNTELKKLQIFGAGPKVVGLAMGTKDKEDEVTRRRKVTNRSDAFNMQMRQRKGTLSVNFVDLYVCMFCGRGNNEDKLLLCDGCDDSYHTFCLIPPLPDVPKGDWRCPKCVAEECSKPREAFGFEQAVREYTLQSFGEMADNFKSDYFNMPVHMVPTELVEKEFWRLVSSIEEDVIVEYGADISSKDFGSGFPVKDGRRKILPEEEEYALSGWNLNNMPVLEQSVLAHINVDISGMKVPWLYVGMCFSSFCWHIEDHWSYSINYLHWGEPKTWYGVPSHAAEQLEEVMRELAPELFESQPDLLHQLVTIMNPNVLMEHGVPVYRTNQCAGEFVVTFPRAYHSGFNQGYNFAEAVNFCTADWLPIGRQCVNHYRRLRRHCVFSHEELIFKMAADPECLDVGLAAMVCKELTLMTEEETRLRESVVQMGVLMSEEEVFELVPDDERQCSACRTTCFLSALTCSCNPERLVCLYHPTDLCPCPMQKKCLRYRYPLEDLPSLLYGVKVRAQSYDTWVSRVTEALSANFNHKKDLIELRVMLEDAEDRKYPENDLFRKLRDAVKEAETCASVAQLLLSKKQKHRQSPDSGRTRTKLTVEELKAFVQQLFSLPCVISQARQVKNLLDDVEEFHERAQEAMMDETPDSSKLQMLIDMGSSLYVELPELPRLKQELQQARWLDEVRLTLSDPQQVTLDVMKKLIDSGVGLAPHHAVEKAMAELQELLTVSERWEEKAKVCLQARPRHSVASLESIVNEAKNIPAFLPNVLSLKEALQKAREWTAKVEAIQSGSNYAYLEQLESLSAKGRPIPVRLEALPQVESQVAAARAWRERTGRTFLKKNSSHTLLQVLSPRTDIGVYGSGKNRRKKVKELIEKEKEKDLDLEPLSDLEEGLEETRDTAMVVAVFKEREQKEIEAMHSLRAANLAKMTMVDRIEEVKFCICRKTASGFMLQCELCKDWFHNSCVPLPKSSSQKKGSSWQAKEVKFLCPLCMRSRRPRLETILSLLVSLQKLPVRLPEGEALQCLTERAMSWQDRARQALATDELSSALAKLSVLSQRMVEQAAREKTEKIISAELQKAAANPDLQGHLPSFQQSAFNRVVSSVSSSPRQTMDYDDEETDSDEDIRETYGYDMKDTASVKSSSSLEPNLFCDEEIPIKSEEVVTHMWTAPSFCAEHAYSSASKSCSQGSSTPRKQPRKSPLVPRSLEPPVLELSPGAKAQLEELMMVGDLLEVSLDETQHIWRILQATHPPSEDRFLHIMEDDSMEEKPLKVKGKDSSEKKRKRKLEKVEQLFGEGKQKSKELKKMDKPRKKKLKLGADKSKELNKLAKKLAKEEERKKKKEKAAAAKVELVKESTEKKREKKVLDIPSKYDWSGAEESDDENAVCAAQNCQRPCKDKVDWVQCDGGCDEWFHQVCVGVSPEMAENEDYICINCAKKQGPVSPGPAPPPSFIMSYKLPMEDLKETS
Flag-tagged full-length KDM5B, sequence (Q9UGL1 whole entry): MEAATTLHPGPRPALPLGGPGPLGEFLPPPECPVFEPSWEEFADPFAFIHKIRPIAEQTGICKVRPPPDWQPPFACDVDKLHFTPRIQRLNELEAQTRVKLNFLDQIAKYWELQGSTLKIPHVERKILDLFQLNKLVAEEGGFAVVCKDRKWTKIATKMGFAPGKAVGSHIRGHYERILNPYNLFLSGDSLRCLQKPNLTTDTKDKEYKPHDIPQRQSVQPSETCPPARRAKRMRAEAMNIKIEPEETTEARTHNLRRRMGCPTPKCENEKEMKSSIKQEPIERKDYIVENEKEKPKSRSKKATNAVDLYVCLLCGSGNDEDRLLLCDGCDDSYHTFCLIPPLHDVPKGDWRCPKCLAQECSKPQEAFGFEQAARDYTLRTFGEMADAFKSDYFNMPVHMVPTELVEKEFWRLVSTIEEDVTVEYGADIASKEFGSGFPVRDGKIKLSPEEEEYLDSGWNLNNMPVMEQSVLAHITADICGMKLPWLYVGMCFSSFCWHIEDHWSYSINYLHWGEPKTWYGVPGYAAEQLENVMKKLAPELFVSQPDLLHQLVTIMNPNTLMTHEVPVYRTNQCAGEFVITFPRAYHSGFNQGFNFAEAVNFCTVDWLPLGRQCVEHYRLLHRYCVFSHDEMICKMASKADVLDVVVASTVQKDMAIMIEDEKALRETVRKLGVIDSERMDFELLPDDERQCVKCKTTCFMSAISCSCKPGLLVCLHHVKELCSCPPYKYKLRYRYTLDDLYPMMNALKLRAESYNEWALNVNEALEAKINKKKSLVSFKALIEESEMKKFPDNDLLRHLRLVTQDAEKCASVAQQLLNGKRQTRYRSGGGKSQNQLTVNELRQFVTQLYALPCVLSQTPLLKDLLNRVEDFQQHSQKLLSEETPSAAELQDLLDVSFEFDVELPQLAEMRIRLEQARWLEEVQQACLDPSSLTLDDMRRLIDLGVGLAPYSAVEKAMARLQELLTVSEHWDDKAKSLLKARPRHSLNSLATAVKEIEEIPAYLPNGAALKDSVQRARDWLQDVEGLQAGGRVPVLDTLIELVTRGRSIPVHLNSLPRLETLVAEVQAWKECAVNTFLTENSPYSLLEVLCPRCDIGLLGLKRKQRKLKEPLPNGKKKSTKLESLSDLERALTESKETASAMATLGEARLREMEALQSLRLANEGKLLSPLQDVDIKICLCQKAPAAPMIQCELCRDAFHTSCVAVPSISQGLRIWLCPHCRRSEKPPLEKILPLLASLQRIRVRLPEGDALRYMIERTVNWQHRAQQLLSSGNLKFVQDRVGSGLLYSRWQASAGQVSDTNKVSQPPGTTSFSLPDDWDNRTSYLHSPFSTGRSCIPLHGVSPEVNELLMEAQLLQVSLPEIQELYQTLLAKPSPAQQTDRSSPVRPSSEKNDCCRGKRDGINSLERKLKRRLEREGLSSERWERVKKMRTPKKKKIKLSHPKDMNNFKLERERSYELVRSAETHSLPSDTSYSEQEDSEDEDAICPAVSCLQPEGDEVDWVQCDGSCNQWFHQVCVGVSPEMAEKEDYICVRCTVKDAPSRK
KDM6B catalytic domain (residues 1043-1682), sequence (O15054 1043-1682 isoform O15054-1): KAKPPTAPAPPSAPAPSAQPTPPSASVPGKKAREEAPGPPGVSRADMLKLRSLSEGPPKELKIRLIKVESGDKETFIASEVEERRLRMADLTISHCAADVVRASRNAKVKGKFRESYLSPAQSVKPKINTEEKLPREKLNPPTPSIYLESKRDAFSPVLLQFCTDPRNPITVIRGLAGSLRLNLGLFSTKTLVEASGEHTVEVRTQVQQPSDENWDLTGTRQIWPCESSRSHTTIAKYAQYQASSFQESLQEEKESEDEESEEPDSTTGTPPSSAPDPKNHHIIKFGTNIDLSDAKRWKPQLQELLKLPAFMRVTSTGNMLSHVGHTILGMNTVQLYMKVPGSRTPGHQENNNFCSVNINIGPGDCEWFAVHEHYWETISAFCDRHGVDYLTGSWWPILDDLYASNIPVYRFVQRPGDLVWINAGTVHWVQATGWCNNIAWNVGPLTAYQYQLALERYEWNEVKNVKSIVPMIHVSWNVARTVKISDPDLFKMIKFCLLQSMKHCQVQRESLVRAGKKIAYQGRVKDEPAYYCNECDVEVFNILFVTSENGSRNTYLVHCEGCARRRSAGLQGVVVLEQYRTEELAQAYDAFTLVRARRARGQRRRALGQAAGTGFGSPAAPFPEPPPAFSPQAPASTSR

**Q.** Which “more active against KDM5C than against KDM5B” value [1] does the source give for `O=C(O)CCNc1cc(N2CCc3ccccc3CC2)nc(-c2ccccn2)n1` [GSK-J1] here?
**A.** ~ 8.5 fold

**Q.** Which “increased potency against KDM5B compared to KDM5C” value [1] does the source give for `Clc1ccc(N/N=C(\c2ccccc2)c2ccccn2)nc1` [JIB-04] here?
**A.** ~ 8 fold

**Q.** What does the source list for `CCN(CCN(C)C)C(=O)CNCc1cc(C(=O)O)ccn1` [KDM5-C49]?
**A.** inhibition of KDM6B activity [2]: ≤ 50%; IC50, full-length KDM5B [3]: nanomolar range; IC50, full-length KDM5A [4]: nanomolar range; inhibition of KDM6A activity [5]: ≤ 50%; weaker potency against KDM4A catalytic domain than against KDM5B catalytic domain or full length KDM5B [6]: ~ 10 fold; IC50, full-length KDM5C [7]: nanomolar range

**Q.** Which “growth inhibited (colony formation)” value [8] does the source give for `CCOC(=O)c1ccnc(CNCC(=O)N(CC)CCN(C)C)c1` [KDM5-C70] here?
**A.** 97%

**Q.** And the “H3K4me2/me1, H3K27me3, H3K9me3/H3K36me3 levels” value [9]?
**A.** little impact

**Q.** And the “global levels of H3K4me3” value [9]?
**A.** significantly increased

**Q.** And the “growth inhibited (colony formation)” value [10]?
**A.** 85%

**Q.** What about the “growth inhibited (colony formation)” value [11] of the same molecule?
**A.** 70%

**Q.** And the “effect on colony formation” value [12]?
**A.** none were significantly affected

**Q.** And the “effect on colony formation” value [13]?
**A.** none were significantly affected

**Q.** And the “effect on colony formation” value [14]?
**A.** none were significantly affected

**Q.** What about the “H3K4me2/me1, H3K27me3, H3K9me3/H3K36me3 levels” value [15] of the same molecule?
**A.** little impact

**Q.** And the “global levels of H3K4me3” value [15]?
**A.** significantly increased

**Q.** And the “expression of MT1F mRNA” value [16]?
**A.** increase

**Q.** What about the “expression of MT1H mRNA” value [16] of the same molecule?
**A.** increase
